Consider four molecules from article PMC10194330 (Virus Research, 2022).

Each structure is given as a SMILES string.

One series concerns ZIKV. The note with it: ref Sultana et al., 2018; cited from earlier work.
Another series concerns HCV. The note with it: ref Bost et al., 2003; cited from earlier work.
The subject of the next series is ER. The note with it: treatment during 2 h; ref Terasaki et al., 1986; cited from earlier work.
Series [1] concerns BHK-21 cells. The series can be described thus: Fluorescence imaging of microtubules, MTOC and endoplasmic reticulum. Format: cell-based. The settings on record: for MTOC localization/detection: BHK-21 cells, 24 h treatment. In a few lines:
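BHK-21 cells on coverslips infected (MOI=1, 2 h) or mock, then treated 24 h with test compound from 6 or 12 hpi. Fixed in 3.8% paraformaldehyde. Microtubules stained with anti-α/β-tubulin and MTOC with anti-γ-tubulin; […] used as comparator. For ER imaging, cells were transfected with pmKate2-ER plasmid and infected 24 h later. Imaged with a 60x objective.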

The subject of series [2] is BHK-21 cells. The series can be described thus: Cell recovery assay. Format: cell-based. In a few lines: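 BHK-21 cells on coverslips exposed 24 h to test compound. Compound then removed, monolayers washed and cultured 3 days in DMEM with 2% FBS. Cells fixed with 3.8% paraformaldehyde and nuclei stained with Hoechst 33342. Morphology imaged by differential interference contrast with a 60x objective.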

For series [3], the system named is BHK-21 cells. The series can be described thus: Annexin V staining, size and granularity. Format: cell-based. The note with it: infected or uninfected BHK-21 cells, 24 h. In a few lines: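 Infected and/or treated BHK-21 cells resuspended in binding buffer with annexin V, incubated 15 min at 4 °C, then diluted with binding buffer and centrifuged 5 min. Analysed by flow cytometry for annexin V, with cell size from forward scatter (FSC) and granularity from side scatter (SSC).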

Series [4] has as its system DENV-2. The series can be described thus: Time-of-addition. Format: cell-based, Dengue virus. The settings on record: S.71 72.4 μM, POD 0.1 μM added at 6 and 12 hpi, 24 h exposure, MOI=1. In a few lines: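 BHK-21 cells infected (MOI=1, 2 h, 37 °C, 5% CO2) and washed with PBS. DMEM with 2% FBS containing test compound (72.4 µM; positive control 0.1 µM) added at 6, 12, 24 or 36 hpi, then incubated a further 24 h. Supernatant titrated by plaque assay. DMSO <0.05%. Three independent experiments, mean ± s.e.m., one-way ANOVA.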

Series [5] relates to BHK-21 cells. The series can be described thus: Cytotoxicity assay. The series is classed as cell-based.
In series [6] the test system is DENV-2. The series can be described thus: Post-infection plaque reduction assay. Format: cell-based, Dengue virus. The note with it: S.71 at 50 and 100 μM, POD at 0.1 μM; six days. The method, boiled down: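 BHK-21 cells infected with DENV-2 (MOI=1) for 2 h at 37 °C, 5% CO2, then washed with PBS. Test compound (12.5–100 µM) added in 1.5% carboxymethylcellulose medium; positive control as log dilutions 0.1–100 µM. Incubated 6 days, then plaques counted in 3 independent assays. EC50 defined as the concentration reducing viral plaques by 50%.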

The subject of series [7] is DENV-2. The series can be described thus: Fluorescence imaging of dsRNA and ENV protein. The series is classed as cell-based, Dengue virus. The settings on record: treatment at 6 and 12 hpi; S.71 72.4 µM, POD 0.1 µM. The method, boiled down: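 BHK-21 cells on coverslips infected with DENV-2 (MOI=1, 2 h). Test compound (72.4 µM; positive control 0.1 µM) added at 6 or 12 hpi and left 24 h. Cells washed with cytoskeleton buffer, fixed in 3.8% paraformaldehyde and immunostained for ENV (4G2) and dsRNA (J2), with tubulin and Hoechst nuclei. Imaged with a 60x objective; mean fluorescence intensity quantified. Three independent triplicate experiments; unpaired t-test.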

In series [8] the test system is DENV-2. The series can be described thus: Negative-strand RNA production. Format: cell-based, Dengue virus. The note with it: S.71 72.4 μM, POD 0.1 μM; 6 and 12 hpi.

Consider `COc1cc2c(c(OC)c1OC)-c1ccc(OC)c(=O)cc1[C@@H](NC(C)=O)CC2` [colchicine], for which the ZIKV viral infection entry in the series on ZIKV is given as “reduced”. Moreover, the HCV viral infection entry in the series with HCV is reported as “reduced”.

`CC(=O)O[C@H]1C(=O)[C@@]2(C)[C@H]([C@H](OC(=O)c3ccccc3)[C@]3(O)C[C@H](OC(=O)[C@H](O)[C@@H](NC(=O)c4ccccc4)c4ccccc4)C(C)=C1C3(C)C)[C@]1(OC(C)=O)CO[C@@H]1C[C@@H]2O` [paclitaxel]: the ZIKV viral infection entry in the series on ZIKV is reported as “reduced”. The HCV viral infection entry in the series with HCV is given as “reduced”.

Take `COC(=O)Nc1nc2ccc(C(=O)c3cccs3)cc2[nH]1` [nocodazole]: in the series with ER, the “effect on ER” value is on record as “ER retraction”. In the series with BHK-21 cells [1], the MTOC localization/detection entry is listed as “not detected”. Besides, the ZIKV viral infection entry in the series on ZIKV is on record as “reduced”. In the series on HCV, the HCV viral infection result was “reduced”.

Regarding `COc1cc([C@@H]2c3cc4c(cc3[C@H](O)[C@H]3COC(=O)[C@H]23)OCO4)cc(OC)c1OC` [POD, Podophyllotoxin], the “recovery of cell morphology after treatment removal” value in the series with BHK-21 cells [2] (24 h treatment, then nutrient-supplemented medium) was “recovered their normal morphology after three days”. Moreover, the “nuclei after 24 h treatment” value with BHK-21 cells [2] (BHK-21 cells, 24 h) was “pyknotic and fragmented nuclei”. In the series with BHK-21 cells [3], the “cell granularity (SSC)” value was “increase in cell granularity”, the “cell size (FSC)” value was “changes in cell size were not observed” and the “phosphatidylserine exposure (annexin V)” value was “nor changes in phosphatidylserine exposure”. In addition, the “viral yield of DENV-2” value with DENV-2 [4] is “effective”. Moreover, the “concentrations at which very toxic” value with BHK-21 cells [5] (CC50 could not be determined) is > 1000 nM. For the same molecule, the “effect on cells below 1 µM” value with BHK-21 cells [5] (below 1 µM) is given as “cytostatic”. Further, the “effect on rough endoplasmic reticulum” value in the series with BHK-21 cells [1] (6 hpi or 12 hpi, infected and mock cells) is “ER retraction”. In the series on BHK-21 cells [1], the MTOC localization/detection entry is “not detected”. Further, the “cell morphology and microtubule distribution” value in the series on BHK-21 cells [1] (infected and uninfected cells treated at 6 or 12 hpi, 24 h, S.71 72.4 µM, POD 0.1 µM) is “round morphology and fragmented microtubules”. Moreover, in the series on DENV-2 [6], the “viral titer in post-infection treatment” value was “effective”. For the same molecule, in the series with DENV-2 [7], the “ENV protein signal (MFI)” value was “significant decreases” and the “dsRNA signal (MFI)” value is given as “significant decreases”. Moreover, the “negative-strand RNA copies” value in the series on DENV-2 [8] is reported as “low numbers of copies”.
